The results in this text go back to ChEMBL document CHEMBL3407377, “Synthesis and pharmacological evaluation of benzannulated derivatives as potent and selective sigma-1 protein ligands” (Eur J Med Chem, 2015).

Test [1] deals with Sigma non-opioid intracellular receptor 1 (Homo sapiens, UniProt Q99720). The test can be described thus: Displacement of [3H](+)Pentazocine from sigma 1 receptor in human Jurkat cells after 120 mins by liquid scintillation counting analysis. The test is classed as cell-based. Background: Loss of bound radioactivity is the signal in a displacement assay; it reports binding, not function.
Sequence of Sigma non-opioid intracellular receptor 1 (Q99720 whole entry): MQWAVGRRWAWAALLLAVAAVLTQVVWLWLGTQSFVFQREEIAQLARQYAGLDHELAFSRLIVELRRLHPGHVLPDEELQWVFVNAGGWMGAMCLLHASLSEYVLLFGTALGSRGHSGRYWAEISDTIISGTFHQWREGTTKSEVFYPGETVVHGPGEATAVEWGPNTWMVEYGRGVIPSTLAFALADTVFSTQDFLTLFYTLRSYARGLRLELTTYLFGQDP

Test [2] in a line: Cytotoxicity against human SH-SY5Y cells assessed as cell viability after 72 hrs by MTT assay. The test is classed as cell-based. The procedure, abridged: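 Human neuroblastoma SY5Y cells were exposed to a range of concentrations up to 100 μM. Viability was read by colorimetric MTT assay, and the IC50 was taken from it.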
Background: Formazan colour is commonly taken as a measure of viable cells.

The nature of test [3]: Ratio of IC50 for human SY5Y cells to Ki for sigma 1 receptor in human Jurkat cells. Summed up: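 Selectivity index was calculated as the SY5Y cytotoxicity IC50 divided by the S1R Ki. The IC50 came from a colorimetric MTT viability assay on human neuroblastoma SY5Y cells dosed up to 100 μM. The Ki came from [3H](+)-pentazocine competition binding on Jurkat cell membranes.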

The subject of the next test is Jurkat. The test can be described thus: Selectivity ratio of Ki for sigma2 receptor in human Jurkat cells to Ki for sigma1 receptor human Jurkat cells. Type of test: cell-based. The procedure, abridged:
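Both affinities came from radioligand competition on Jurkat cell membranes. S1R used [3H](+)-pentazocine. S2R used [3H]-DTG with excess unlabelled (+)-pentazocine. Ki values were derived from IC50s, and the ratio was calculated as Ki(S2R)/Ki(S1R).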

A value given as a limit tells only on which side of the number the result lay.

Usually Ki stands for the dissociation constant of the complex between target and ligand, obtained from inhibition or displacement. By IC50 is commonly meant the concentration that inhibits the measured activity by half. In turn, `CN(CCCn1c(=O)n(C)c2ccccc21)Cc1ccccc1` registered a Ki in test [1] of more than 0.1 µM. In addition, the IC50 in test [2] is 73.8 µM.
In test [1], `O=c1sc2ccccc2n1CCCN1Cc2ccccc2C1` had an inhibition constant Ki of 0.0303 µM. Further, in test [2], the IC50 is more than 100 µM. Also, the Ratio in test [3] is given as more than 3000.
For `Cn1c(=O)n(CCCN2Cc3ccccc3C2)c2ccccc21`, the Ki in test [1] is more than 0.1 µM. Further, the IC50 in test [2] is more than 100 µM.
For the molecule `CN(CCCn1c(=O)oc2ccccc21)Cc1ccccc1`, in test [1], the Ki is more than 0.1 µM. In addition, the IC50 in test [2] was more than 100 µM.
With `CN(CCCN1C(=O)[C@@H]2Cc3ccccc3CN2C1=O)Cc1ccccc1`, the IC50 in test [2] was more than 100 µM.
Take `CN(CCCn1c(=O)sc2cc(Br)ccc21)Cc1ccccc1`: the Ki in test [1] turned out to be 0.0006 µM. In test [2], the IC50 was 13.2 µM. Also, the Ratio in test [3] amounted to 23250. Further, the Ratio Ki in the test on Jurkat was determined as 48.
In the same order, the values of `CN(CCCN1C(=O)CSc2ccc(Br)cc21)Cc1ccccc1` are 0.0022 µM, 18.7 µM, 8631 and 22.
In the same order, the values of `CN(CCCn1c(=O)sc2ccc(Br)cc21)Cc1ccccc1` are 0.0031 µM, 26.5 µM, 8417 and 35.
The molecule `O=C1[C@@H]2Cc3ccccc3CN2C(=O)N1CCCN1Cc2ccccc2C1` gave a Ki in test [1] of 0.0053 µM. Also, in the test with Jurkat, the Ratio Ki stood at 78.
Regarding `CN(CCCn1c(=O)sc2ccccc21)Cc1ccccc1`, affinity in test [1] was put at a Ki of 0.0103 µM. Further, the IC50 in test [2] worked out at 10 µM. For the same molecule, the Ratio in test [3] is 973.
The like results for `O=c1sc2cc(Br)ccc2n1CCCN1Cc2ccccc2C1` were, in that order, 0.0057 µM, 31.4 µM and 5471.
`O=c1oc2ccccc2n1CCCN1Cc2ccccc2C1` gave a Ki in test [1] of more than 0.1 µM. Also, in test [2], the IC50 is more than 100 µM.
In test [1], `CN(CCCn1c(=O)oc2ccc(Br)cc21)Cc1ccccc1` showed a Ki of 0.0012 µM. The IC50 in test [2] amounted to 14.2 µM. Besides, the Ratio in test [3] turned out to be 11463. Besides, the Ratio Ki in the test on Jurkat was 13.
Take `CN(CCCn1c(=O)oc2ccc(Cl)cc21)Cc1ccccc1`: in test [1], the Ki is 0.0064 µM. For the same molecule, in test [2], the IC50 was more than 100 µM. The Ratio in test [3] was 15500. The Ratio Ki with Jurkat was 16.
The like results for `CN(CCCn1c(=O)oc2cc(Br)ccc21)Cc1ccccc1` were, in that order, 0.0009 µM, 58.8 µM, 63291 and 37.
For the molecule `Cc1nc2ccccc2n1CCCN(C)Cc1ccccc1`, in test [1], the Ki was more than 0.1 µM. Further, in test [2], the IC50 turned out to be 50.2 µM.
In turn, `CN(CCCn1c(=O)sc2ccc(Cl)cc21)Cc1ccccc1` registered a Ki in test [1] of 0.0047 µM. The IC50 in test [2] was determined as 9.9 µM. Further, the Ratio in test [3] was 2124. The Ratio Ki with Jurkat worked out at 35.
For `O=C1COc2ccc(Br)cc2N1CCCN1Cc2ccccc2C1`, in test [1], the Ki is more than 0.1 µM. For the same molecule, the IC50 in test [2] was more than 100 µM.
Take `CN(CCCN1C(=O)COc2ccc(Br)cc21)Cc1ccccc1`: the Ki in test [1] was more than 0.1 µM. Also, the IC50 in test [2] turned out to be 13.4 µM.
Take `O=c1oc2cc(Br)ccc2n1CCCN1Cc2ccccc2C1`: in test [1], the Ki was more than 0.1 µM. In addition, the IC50 in test [2] was more than 100 µM.
